ChEMBL document CHEMBL1126018, “Syntheses and 5-HT2 antagonist activity of bicyclic 1,2,4-triazol-3(2H)-one and 1,3,5-triazine-2,4(3H)-dione derivatives” (J Med Chem, 1992)

Key:
[1] = target: T1, Adrenergic receptor alpha-1 (Rattus norvegicus, UniProt P15823+P23944+P43140); experiment: In vitro antagonistic activity tested against the contraction induced by phenylephrine through Alpha-1 adrenergic receptor in rat thoracic aortic strips; format: functional
T1 sequence (P15823 whole entry): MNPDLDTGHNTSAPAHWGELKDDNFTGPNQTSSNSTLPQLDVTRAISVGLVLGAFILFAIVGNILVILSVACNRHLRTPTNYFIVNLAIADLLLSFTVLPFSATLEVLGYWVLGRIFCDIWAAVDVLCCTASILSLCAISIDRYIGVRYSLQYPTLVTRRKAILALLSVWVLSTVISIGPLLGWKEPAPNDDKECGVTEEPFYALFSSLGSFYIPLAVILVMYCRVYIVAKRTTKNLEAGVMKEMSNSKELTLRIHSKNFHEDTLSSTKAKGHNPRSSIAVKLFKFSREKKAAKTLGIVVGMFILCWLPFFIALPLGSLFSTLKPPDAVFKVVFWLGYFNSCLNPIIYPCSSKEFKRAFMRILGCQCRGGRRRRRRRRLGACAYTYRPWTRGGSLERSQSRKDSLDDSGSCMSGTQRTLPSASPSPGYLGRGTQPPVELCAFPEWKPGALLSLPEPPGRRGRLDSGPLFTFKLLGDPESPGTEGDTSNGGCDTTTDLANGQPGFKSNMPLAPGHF
T1 sequence (P23944 whole entry): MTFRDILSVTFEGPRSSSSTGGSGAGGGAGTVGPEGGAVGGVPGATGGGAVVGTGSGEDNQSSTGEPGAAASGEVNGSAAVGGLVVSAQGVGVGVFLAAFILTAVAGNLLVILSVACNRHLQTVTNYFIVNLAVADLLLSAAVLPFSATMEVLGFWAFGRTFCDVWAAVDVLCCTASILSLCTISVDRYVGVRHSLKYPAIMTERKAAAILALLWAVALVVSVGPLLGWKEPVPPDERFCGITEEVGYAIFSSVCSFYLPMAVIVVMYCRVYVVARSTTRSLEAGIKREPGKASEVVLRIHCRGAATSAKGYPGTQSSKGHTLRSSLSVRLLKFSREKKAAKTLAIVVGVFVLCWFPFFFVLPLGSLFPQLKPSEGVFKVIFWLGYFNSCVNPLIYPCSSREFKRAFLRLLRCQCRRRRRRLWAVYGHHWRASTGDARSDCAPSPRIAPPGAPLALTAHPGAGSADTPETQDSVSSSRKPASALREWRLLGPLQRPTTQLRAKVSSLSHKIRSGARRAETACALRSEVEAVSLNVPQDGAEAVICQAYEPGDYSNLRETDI
T1 sequence (P43140 whole entry): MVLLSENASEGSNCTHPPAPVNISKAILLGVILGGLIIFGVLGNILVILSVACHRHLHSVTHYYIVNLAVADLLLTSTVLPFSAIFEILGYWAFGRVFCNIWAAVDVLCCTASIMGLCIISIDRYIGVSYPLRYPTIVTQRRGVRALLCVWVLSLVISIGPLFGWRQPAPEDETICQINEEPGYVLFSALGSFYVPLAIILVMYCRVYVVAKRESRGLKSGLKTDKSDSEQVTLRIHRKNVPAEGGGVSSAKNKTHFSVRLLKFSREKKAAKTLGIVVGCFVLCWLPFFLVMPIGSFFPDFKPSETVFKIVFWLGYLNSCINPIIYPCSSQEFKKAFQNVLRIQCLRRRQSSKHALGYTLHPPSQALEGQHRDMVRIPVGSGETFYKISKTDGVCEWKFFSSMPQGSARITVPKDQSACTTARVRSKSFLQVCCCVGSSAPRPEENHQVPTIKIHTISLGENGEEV
Method in brief: (§1)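 Rat thoracic aortic strips, isometric tension; equilibrated 120 min, primed with 60 mM KCl. Cumulative phenylephrine (0.01-10 μM) curve, wash, 1 h later second cumulative curve with test drug present. pA2 from the concentration-response curves where blockade is competitive (otherwise noncompetitive); single determination.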

Mus musculus [2] = experiment: The inhibition of compound was measured for 5 min in head twitches of mice induced by 5-HTP(100 mg/kg, ip) at the dose of 1 mg/kg; format: functional
Method in brief: (§2)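 Mice received drug orally 1 h before 5-HTP (100 mg/kg ip). Head twitches were counted for 5 or 8 min, starting 30 min after 5-HTP. Results are % inhibition versus controls (n = 6), with n = 4 per treated dose.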

Mus musculus [3] = experiment: The inhibition of compound was measured for 5 min in head twitches of mice induced by 5-HTP(100 mg/kg, ip) at the dose of 3 mg/kg; format: functional; method in brief: as §2
[4] = target: T2, Adrenergic receptor alpha-1 (Rattus norvegicus) (UniProt P15823+P23944+P43140); experiment: In vivo inhibitory activity in rats against elevation of blood pressure caused by phenylephrine (30 ug/kg, iv) through Alpha-1 adrenergic receptor, after 1 hr oral administration at dose of 10 mg/kg; format: functional, organism-based; design: dose 10 mg/kg
Method in brief: (§3)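 Male SD rats under urethane (1 g/kg ip) and alpha-chloralose (80 mg/kg ip). Blood pressure recorded via carotid catheter and transducer, iv dosing via venous catheter. After oral drug or vehicle, phenylephrine 30 μg/kg iv. The pressor rise was expressed as % inhibition, mean ± SEM.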

Mus musculus [5] = experiment: The inhibition of compound was measured for 5 min in head twitches of mice induced by 5-HTP(100 mg/kg, ip) at the dose of 10 mg/kg; format: functional; method in brief: as §2
[6] = target: T3, Serotonin 2 (5-HT2) receptor (Rattus norvegicus) (UniProt P30994+P08909+P14842); experiment: In vivo inhibitory activity of 3 mg/kg compound in rats against elevation of BP caused by 5-HT (300 ug/kg, iv) through 5-hydroxytryptamine 2 receptor 3h after oral administration; format: functional, organism-based; design: dose 3 mg/kg
Method in brief: (§4)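 Male SD rats anesthetized with urethane (1 g/kg ip) plus alpha-chloralose (80 mg/kg ip). Carotid arterial catheter to a pressure transducer, venous catheter for injection. After oral drug or vehicle, 5-HT 300 μg/kg iv. The pressor phase following the brief hypotensive phase was measured and expressed as % inhibition, mean ± SEM.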

Mus musculus [7] = experiment: The inhibition of compound was measured for 8 min in head twitches of mice induced by 5-HTP(100 mg/kg, ip) at the dose of 0.1 mg/kg; format: functional; method in brief: as §2
[8] = target: T3, Serotonin 2 (5-HT2) receptor (Rattus norvegicus); experiment: In vivo inhibitory activity of 3 mg/kg compound in rats against elevation of BP caused by 5-HT (300 ug/kg, iv) through 5-hydroxytryptamine 2 receptor 1 hr after oral administration; format: functional, organism-based; design: dose 3 mg/kg; method in brief: as §4
[9] = target: T4, Serotonin 2 (5-HT2) receptor (Rattus norvegicus, UniProt P30994+P08909+P14842); experiment: In vitro antagonistic activity tested against the contraction induced by 5-HT through 5-hydroxytryptamine 2 receptor in rat thoracic aortic strips; format: functional
[10] = target: T2, Adrenergic receptor alpha-1 (Rattus norvegicus); experiment: In vivo inhibitory activity in rats against elevation of blood pressure caused by phenylephrine (30 ug/kg, iv) through alpha-1 receptor after 1 hr of oral administration at the dose of 10 mg/kg; format: functional, organism-based; design: dose 10 mg/kg; method in brief: as §3
[11] = target: T3, Serotonin 2 (5-HT2) receptor (Rattus norvegicus); experiment: (§5) In vitro antagonistic activity against the contraction induced by 5-HT through 5-hydroxytryptamine 2 receptor in rat thoracic aortic strips; format: functional; conditions: concentration not given here
Method in brief: as §1, with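 “5-HT (0.1-100” for “phenylephrine (0.01-10”, “cumulative 5-HT” for “cumulative”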

Mus musculus [12] = experiment: The inhibition of compound was measured for 8 min in head twitches of mice induced by 5-HTP(100 mg/kg, ip) at the dose of 1 mg/kg; format: functional; method in brief: as §2
[13] = target: T3, Serotonin 2 (5-HT2) receptor (Rattus norvegicus); experiment: In vivo inhibitory activity of 10 mg/kg compound in rats against elevation of BP caused by 5-HT (300 ug/kg, iv) through 5-hydroxytryptamine 2 receptor 3h after oral administration; format: functional, organism-based; design: dose 10 mg/kg; method in brief: as §4
Mus musculus [14] = experiment: The inhibition of compound was measured for 8 min in head twitches of mice induced by 5-HTP(100 mg/kg, ip) at the dose of 0.3 mg/kg; format: functional; method in brief: as §2
[15] = target: T4, Serotonin 2 (5-HT2) receptor; experiment: as §5; format: functional
Method in brief: as §1, with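 “5-HT (0.1-100” for “phenylephrine (0.01-10”, “cumulative 5-HT” for “cumulative”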

[16] = target: T3, Serotonin 2 (5-HT2) receptor (Rattus norvegicus); experiment: In vivo inhibitory activity of 10 mg/kg compound in rats against elevation of BP caused by 5-HT (300 ug/kg, iv) through 5-hydroxytryptamine 2 receptor 1 hr after oral administration; format: functional, organism-based; design: dose 10 mg/kg; method in brief: as §4
[17] = target: T4, Serotonin 2 (5-HT2) receptor; experiment: In vitro antagonistic activity against the contraction induced by 5-HT through 5-HT2 receptor in rat thoracic aortic strips; format: functional
Method in brief: as §1, with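 “5-HT (0.1-100” for “phenylephrine (0.01-10”, “cumulative 5-HT” for “cumulative”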

[18] = target: T2, Adrenergic receptor alpha-1 (Rattus norvegicus); experiment: In vivo inhibitory activity in rats against elevation of blood pressure caused by phenylephrine (30 ug/kg, iv) through Alpha-1 adrenergic receptor after 1 hr of oral administration at the dose of 10 mg/kg; format: functional, organism-based; design: dose 10 mg/kg; method in brief: as §3
Mus musculus [19] = experiment: The inhibition of compound was measured for 5 min in head twitches of mice induced by 5-HTP(100 mg/kg, ip) at the dose of 30 mg/kg; format: functional; method in brief: as §2
[20] = test system: Serotonin 2 (5-HT2) receptor (Rattus norvegicus); experiment: In vivo inhibitory activity in rats against elevation of blood pressure caused by 5-HT (300 ug/kg, iv) through 5-HT2 receptor after 3h of oral administration at the dose of 3 mg/kg
[21] = target: T2, Adrenergic receptor alpha-1 (Rattus norvegicus); experiment: In vitro antagonistic activity against the contraction induced by phenylephrine through Alpha-1 adrenergic receptor in rat thoracic aortic strips; format: functional; conditions: concentration not given here; method in brief: as §1
[22] = target: T1, Adrenergic receptor alpha-1; experiment: In vitro antagonistic activity against the contraction induced by phenylephrine through alpha-1 receptor in rat thoracic aortic strips; format: functional; method in brief: as §1
[23] = target: T2, Adrenergic receptor alpha-1 (Rattus norvegicus); experiment: In vivo inhibitory activity in rats against elevation of blood pressure caused by phenylephrine (30 ug/kg, iv) through alpha-1 receptor after 3h of oral administration at the dose of 10 mg/kg; format: functional, organism-based; design: dose 10 mg/kg; method in brief: as §3

T3 sequence (P08909 whole entry, looked up): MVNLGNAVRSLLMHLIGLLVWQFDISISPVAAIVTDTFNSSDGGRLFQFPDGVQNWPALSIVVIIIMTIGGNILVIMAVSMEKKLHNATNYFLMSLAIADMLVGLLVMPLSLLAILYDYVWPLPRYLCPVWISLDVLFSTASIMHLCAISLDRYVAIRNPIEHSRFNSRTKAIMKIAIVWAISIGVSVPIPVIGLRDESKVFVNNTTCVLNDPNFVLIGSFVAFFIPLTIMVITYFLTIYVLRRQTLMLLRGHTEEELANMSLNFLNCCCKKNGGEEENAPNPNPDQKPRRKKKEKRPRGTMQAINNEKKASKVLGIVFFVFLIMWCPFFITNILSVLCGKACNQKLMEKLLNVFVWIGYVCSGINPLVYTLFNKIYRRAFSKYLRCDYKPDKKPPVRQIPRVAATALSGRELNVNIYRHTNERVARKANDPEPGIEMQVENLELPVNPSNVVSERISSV
T3 sequence (P14842 whole entry, looked up): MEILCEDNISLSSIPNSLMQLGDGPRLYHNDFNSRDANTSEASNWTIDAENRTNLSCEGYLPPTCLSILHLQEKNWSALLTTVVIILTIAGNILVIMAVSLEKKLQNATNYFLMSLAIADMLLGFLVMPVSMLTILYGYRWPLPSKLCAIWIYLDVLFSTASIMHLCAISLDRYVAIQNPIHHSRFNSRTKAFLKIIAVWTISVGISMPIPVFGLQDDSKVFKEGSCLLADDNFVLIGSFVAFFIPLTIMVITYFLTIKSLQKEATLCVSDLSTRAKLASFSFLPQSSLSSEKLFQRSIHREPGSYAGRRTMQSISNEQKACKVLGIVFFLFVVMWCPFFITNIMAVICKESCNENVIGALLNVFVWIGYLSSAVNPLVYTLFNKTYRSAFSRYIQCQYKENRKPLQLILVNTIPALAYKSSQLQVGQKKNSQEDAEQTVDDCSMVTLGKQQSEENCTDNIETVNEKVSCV
T3 sequence (P30994 whole entry, looked up): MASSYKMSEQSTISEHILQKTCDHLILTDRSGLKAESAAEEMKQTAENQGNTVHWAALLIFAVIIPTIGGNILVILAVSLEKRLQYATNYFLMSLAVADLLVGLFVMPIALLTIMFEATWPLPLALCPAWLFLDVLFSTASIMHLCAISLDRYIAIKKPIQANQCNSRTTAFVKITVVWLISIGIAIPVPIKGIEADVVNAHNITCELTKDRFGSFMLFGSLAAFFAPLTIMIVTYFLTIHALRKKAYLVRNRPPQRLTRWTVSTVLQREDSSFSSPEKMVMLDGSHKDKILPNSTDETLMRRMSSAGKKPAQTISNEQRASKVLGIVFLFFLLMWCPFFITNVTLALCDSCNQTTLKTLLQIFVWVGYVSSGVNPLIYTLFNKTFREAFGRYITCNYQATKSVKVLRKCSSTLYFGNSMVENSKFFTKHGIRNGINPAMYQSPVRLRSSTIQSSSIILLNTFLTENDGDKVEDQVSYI

pA2 [1]	inhibition [6]	inhibition [8]	pA2 [9]	inhibition [11]	inhibition [13]	inhibition [16]	Compound	inhibition in vivo at 3 mg/kg (Mus musculus [3])	inhibition [4]	inhibition in vivo at 10 mg/kg (Mus musculus [5])	inhibition in vivo at 0.1 mg/kg (Mus musculus [7])	inhibition [10]	inhibition in vivo at 1 mg/kg (Mus musculus [12])	inhibition in vivo at 0.3 mg/kg (Mus musculus [14])	also measured
7.5							Cc1nc2sccn2c(=O)c1CCN1CCC(=C(c2ccc(F)cc2)c2ccc(F)cc2)CC1 [RITANSERIN]	95%	7%	100%					inhibition in vivo at 1 mg/kg (Mus musculus [2]): 80%
6.9	83%	93%	8.1	93%	90%		O=C(c1ccc(F)cc1)C1CCN(CCn2c(=O)nc3n(c2=O)CCCC3)CC1	67%	33%	80%	49%	33%	81%	59%	
7.2						83%	O=C(c1ccc(Cl)cc1)C1CCN(CCn2nc3n(c2=O)CCCC3)CC1		16%						pA2 [15]: 7.2
6.6						58%	O=c1n(CCN2CCC(=C(c3ccc(F)cc3)c3ccc(F)cc3)CC2)nc2ccccn12		6%						pA2 [17]: 7

More lines, now with the values behind:

Compound	pA2 [1]	inhibition [6]	inhibition [8]	pA2 [9]	inhibition [11]	inhibition [13]	inhibition [16]	inhibition in vivo at 3 mg/kg (Mus musculus [3])	inhibition [4]	inhibition in vivo at 10 mg/kg (Mus musculus [5])	inhibition in vivo at 0.1 mg/kg (Mus musculus [7])	inhibition [10]	inhibition in vivo at 1 mg/kg (Mus musculus [12])	inhibition in vivo at 0.3 mg/kg (Mus musculus [14])	also measured
O=c1n(CCN2CCC(=C(c3ccc(F)cc3)c3ccc(F)cc3)CC2)nc2n1CCCC2		78%	76%	8.6	96%	87%		13%		55%					inhibition [18]: 14%; inhibition in vivo at 30 mg/kg (Mus musculus [19]): 85%; inhibition [20]: 11%; inhibition [21]: 14%; pA2 [22]: 7; inhibition [23]: 4%
O=C(c1ccc(F)cc1)C1CCN(CCn2c(=O)[nH]c3ccccc3c2=O)CC1 [KETANSERIN]	7.8	84%	96%			100%		92%	91%	100%	49%	91%	93%	88%	
